Converted amounts (≈) assume the structure as drawn.
How the values were obtained:
Assay type in all cases: functional
Staphylococcus aureus [1] = assay: Antibacterial activity against hospital acquired methicillin-resistant Staphylococcus aureus ATCC 43300 assessed as zone of inhibition by disc diffusion method
Staphylococcus aureus [2] = assay: Antibacterial activity against community acquired methicillin-resistant Staphylococcus aureus BAA 1747 assessed as zone of inhibition by disc diffusion method
Enterococcus faecalis = assay: Antibacterial activity against vancomycin-susceptible Enterococcus faecalis ATCC 29212 assessed as zone of inhibition by disc diffusion method
[3] = tested on: Staphylococcus epidermidis; assay: Antibacterial activity against Staphylococcus epidermidis ATCC 14990 assessed as zone of inhibition by disc diffusion method
Staphylococcus aureus [4] = assay: Antibacterial activity against heterogeneous vancomycin-intermediate resistant Staphylococcus aureus Mu3 ATCC 700698 assessed as zone of inhibition by disc diffusion method
Staphylococcus aureus [5] = assay: Antibacterial activity against linezolid-resistant Staphylococcus aureus assessed as bacterial growth inhibition incubated for 20 hrs by broth dilution method
How it was run: (§1)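 Broth microdilution: 0.5 McFarland suspension from an overnight culture, diluted 1:100 in cation-adjusted Mueller Hinton broth (CAMHB), given serial dilutions of test agent for 20 h at 37 °C. MIC is the lowest concentration with no visible growth.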

Escherichia coli = assay: Antibacterial activity against beta-lactam resistant Escherichia coli BAA 2326 assessed as zone of inhibition by disc diffusion method
Staphylococcus aureus [6] = assay: Antibacterial activity against vancomycin-intermediate resistant Staphylococcus aureus Mu50 ATCC 700699 assessed as bacterial growth inhibition incubated for 20 hrs by broth dilution method; how it was run: as §1
Staphylococcus aureus [7] = assay: Antibacterial activity against vancomycin-intermediate resistant Staphylococcus aureus Mu50 ATCC 700699 assessed as zone of inhibition by disc diffusion method
Staphylococcus aureus [8] = assay: Antibacterial activity against methicillin-susceptible Staphylococcus aureus ATCC 25923 assessed as bacterial growth inhibition incubated for 20 hrs by broth dilution method; how it was run: as §1
Staphylococcus aureus [9] = assay: Antibacterial activity against vancomycin-resistant Staphylococcus aureus HIP11714 assessed as inhibition of bacterial growth incubated for 20 hrs by broth microdilution method; details: HIP11714, 20 h; how it was run: as §1
Staphylococcus aureus [10] = assay: Antibacterial activity against methicillin-resistant Staphylococcus aureus ATCC 43300 assessed as bacterial growth inhibition incubated for 20 hrs by broth dilution method; how it was run: as §1
Bacillus anthracis = assay: Antibacterial activity against Bacillus anthracis Sterne 34F2 assessed as zone of inhibition by disc diffusion method
Staphylococcus aureus [11] = assay: Antibacterial activity against vancomycin-intermediate Staphylococcus aureus clinical isolate 12 assessed as bacterial growth inhibition after 20 hrs by broth microdilution assay; how it was run: as §1
Enterococcus faecium = assay: Antibacterial activity against vancomycin-resistant Enterococcus faecium ATCC 700221 assessed as zone of inhibition by disc diffusion method
Staphylococcus aureus [12] = assay: Antibacterial activity against vancomycin-resistant Staphylococcus aureus HIP11714 assessed as zone of inhibition by disc diffusion method
Pseudomonas aeruginosa = assay: Antibacterial activity against Pseudomonas aeruginosa ATCC 15422 assessed as zone of inhibition by disc diffusion method
Klebsiella pneumoniae = assay: Antibacterial activity against multidrug-resistant Klebsiella pneumoniae ATCC 700603 assessed as zone of inhibition by disc diffusion method
Staphylococcus aureus [13] = assay: Antibacterial activity against methicillin-susceptible Staphylococcus aureus ATCC 25923 assessed as zone of inhibition by disc diffusion method
Acinetobacter baumannii [14] = assay: Antibacterial activity against Acinetobacter baumannii ATCC 19606 assessed as zone of inhibition by disc diffusion method
Acinetobacter baumannii [15] = assay: Antibacterial activity against multidrug-resistant Acinetobacter baumannii BAA 1605 assessed as zone of inhibition by disc diffusion method
Staphylococcus aureus [16] = assay: Antibacterial activity against heterogeneous vancomycin-intermediate Staphylococcus aureus Mu3 ATCC 700698 assessed as bacterial growth inhibition incubated for 20 hrs by broth dilution method; how it was run: as §1
Enterobacter cloacae = assay: Antibacterial activity against Enterobacter cloacae ATCC 23355 assessed as zone of inhibition by disc diffusion method
Staphylococcus aureus [17] = assay: Antibacterial activity against vancomycin-resistant Staphylococcus aureus clinical isolate 10 assessed as bacterial growth inhibition after 20 hrs by broth microdilution assay; how it was run: as §1
Staphylococcus aureus [18] = assay: Antibacterial activity against methicillin-susceptible Staphylococcus aureus ATCC 25923 in presence of 5% v/v serum
Staphylococcus aureus [19] = assay: Bactericidal activity against vancomycin-intermediate resistant Staphylococcus aureus Mu50 ATCC 700699 assessed as bacterial killing incubated for over night
How it was run: (§2)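 For MBC, 5 μL from each well was spotted on agar and incubated overnight; MBC is the lowest concentration with no visible growth. Ratio taken as MBC over MIC.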

Staphylococcus aureus [20] = assay: Bactericidal activity against heterogeneous vancomycin-intermediate Staphylococcus aureus Mu3 ATCC 700698 assessed as bacterial killing incubated for over night; how it was run: as §2
Staphylococcus aureus [21] = assay: Ratio of MBC to MIC against heterogeneous vancomycin-intermediate Staphylococcus aureus Mu3 ATCC 700698; how it was run: as §2
Staphylococcus aureus [22] = assay: Antibacterial activity against methicillin-susceptible Staphylococcus aureus ATCC 25923 in presence of 10% v/v serum
Staphylococcus aureus [23] = assay: Antibacterial activity against methicillin-susceptible Staphylococcus aureus ATCC 25923 in presence of 0.05% v/v albumin
Staphylococcus aureus [24] = assay: Bactericidal activity against methicillin-resistant Staphylococcus aureus ATCC 43300 assessed as bacterial killing incubated for over night; how it was run: as §2
Staphylococcus aureus [25] = assay: Bactericidal activity against methicillin-susceptible Staphylococcus aureus ATCC 25923 assessed as bacterial killing incubated for over night
How it was run: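 5 μL from each well was spotted on agar and incubated overnight. MBC was taken as the lowest concentration with no visible growth.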

Staphylococcus aureus [26] = assay: Bactericidal activity against Vancomycin-resistant Staphylococcus aureus HIP11714 assessed as bacterial killing incubated for over night; how it was run: as §2
Staphylococcus aureus [27] = assay: Antibacterial activity against methicillin-susceptible Staphylococcus aureus ATCC 25923 in presence of glutathione
How it was run: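 Broth microdilution MIC: a 0.5 McFarland suspension from overnight culture was diluted 1:100 in cation-adjusted Mueller Hinton broth supplemented with glutathione 100 μM. It was exposed to serial dilutions for 20 h at 37 °C. MIC was taken as the lowest concentration with no visible growth.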

Staphylococcus aureus [28] = assay: Ratio of MBC to MIC against vancomycin-intermediate resistant Staphylococcus aureus Mu50 ATCC 700699; how it was run: as §2
Staphylococcus aureus [29] = assay: Ratio of MBC to MIC against methicillin-susceptible Staphylococcus aureus ATCC 25923; how it was run: as §2

Structure (SMILES) | diameter of the inhibition zone (DIZ) (Staphylococcus aureus [1]) | diameter of the inhibition zone (DIZ) (Staphylococcus aureus [2]) | diameter of the inhibition zone (DIZ) (Enterococcus faecalis) | diameter of the inhibition zone (DIZ) [3] | diameter of the inhibition zone (DIZ) (Staphylococcus aureus [4]) | MIC (Staphylococcus aureus [5]) | diameter of the inhibition zone (DIZ) (Escherichia coli) | MIC (Staphylococcus aureus [6]) | diameter of the inhibition zone (DIZ) (Staphylococcus aureus [7]) | MIC (Staphylococcus aureus [8]) | MIC (Staphylococcus aureus [9]) | diameter of the inhibition zone (DIZ) (Bacillus anthracis) | diameter of the inhibition zone (DIZ) (Enterococcus faecium) | diameter of the inhibition zone (DIZ) (Staphylococcus aureus [12]) | diameter of the inhibition zone (DIZ) (Pseudomonas aeruginosa) | diameter of the inhibition zone (DIZ) (Klebsiella pneumoniae) | diameter of the inhibition zone (DIZ) (Staphylococcus aureus [13]) | diameter of the inhibition zone (DIZ) (Acinetobacter baumannii [14]) | diameter of the inhibition zone (DIZ) (Acinetobacter baumannii [15]) | diameter of the inhibition zone (DIZ) (Enterobacter cloacae) | also measured
CCCCCSSc1ccccn1 | 21 mm | 22 mm | 23 mm | >50 mm | 27 mm | > 50 µM | 0 mm | 50 µM (≈ 10.7 µg/mL) | 24 mm | 50 µM (≈ 10.7 µg/mL) | > 50 µM | >50 mm | 24 mm | 22 mm | 0 mm | 0 mm | 32 mm | 0 mm | 0 mm | 8 mm | MIC (Staphylococcus aureus [10]): 50 µM (≈ 10.7 µg/mL); MIC50 (Staphylococcus aureus [11]): 50 µM (≈ 10.7 µg/mL); MIC90 (Staphylococcus aureus [11]): 50 µM (≈ 10.7 µg/mL); MIC (Staphylococcus aureus [16]): 50 µM (≈ 10.7 µg/mL); MIC50 (Staphylococcus aureus [17]): 50 µM (≈ 10.7 µg/mL); MIC90 (Staphylococcus aureus [17]): 50 µM (≈ 10.7 µg/mL)
CCCCCCCCCSSc1ccccn1 | 22 mm | 19 mm | 8 mm | 41 mm | 22 mm | 25 µM (≈ 6.74 µg/mL) | 0 mm | 1.56 µM (≈ 0.42 µg/mL) | 30 mm | 12.5 µM (≈ 3.37 µg/mL) | 12.5 µM (≈ 3.37 µg/mL) | 25 mm | 8 mm | 21 mm | 0 mm | 0 mm | 20 mm | 0 mm | 0 mm | 0 mm | MIC (Staphylococcus aureus [18]): 25 µM; MBC (Staphylococcus aureus [19]): 25 µM (≈ 6.74 µg/mL); MBC (Staphylococcus aureus [20]): > 50 µM; Ratio (Staphylococcus aureus [21]): >8; MIC (Staphylococcus aureus [22]): 50 µM; MIC (Staphylococcus aureus [23]): 25 µM; MBC (Staphylococcus aureus [24]): > 50 µM; MIC (Staphylococcus aureus [10]): 6.25 µM (≈ 1.68 µg/mL); MIC50 (Staphylococcus aureus [11]): 6.25 µM (≈ 1.68 µg/mL); MIC90 (Staphylococcus aureus [11]): 12.5 µM (≈ 3.37 µg/mL); MBC (Staphylococcus aureus [25]): > 50 µM; MBC (Staphylococcus aureus [26]): > 50 µM; MIC (Staphylococcus aureus [27]): 50 µM; MIC (Staphylococcus aureus [16]): 6.25 µM (≈ 1.68 µg/mL); Ratio (Staphylococcus aureus [28]): 16; MIC50 (Staphylococcus aureus [17]): 6.25 µM (≈ 1.68 µg/mL); MIC90 (Staphylococcus aureus [17]): 12.5 µM (≈ 3.37 µg/mL); Ratio (Staphylococcus aureus [29]): >4
CC(C)CSSc1ccccn1 | 0 mm | 0 mm | 0 mm | 40 mm | 0 mm | – | 0 mm | – | 0 mm | – | – | 50 mm | 0 mm | 0 mm | 0 mm | 0 mm | 0 mm | 0 mm | 0 mm | 0 mm | –

— ChEMBL document CHEMBL4715813, “Allicin-inspired pyridyl disulfides as antimicrobial agents for multidrug-resistant Staphylococcus aureus” (Eur J Med Chem, 2018)
